The source made the active and inactive calls. The rule behind the calls is not given here.
How the values were obtained:
[1] = Cytotoxicity against human HepG2 2.2.15 cells assessed as reduction in cell viability measured after 72 hrs by MTT assay; format: cell-based
In short: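 HepG2 2.2.15 cells (HBV-producing; grown in DMEM with 10% FBS, penicillin/streptomycin and 0.38 mg/mL G418) seeded in 96-well plates and grown 24 h, then treated 72 h with compounds. Viability read by MTT absorbance at 490 nm relative to untreated cells. CC50 is the dose causing 50% cell death.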

HepG2 [2] = assay: Antiproliferative activity against human HepG2 cells assessed as inhibition of cell proliferation after 72 hrs by MTT assay; format: functional, cell-based; settings: HepG2, 72 h
In short: (§1)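 Cells seeded in 96-well plates and grown 24 h to reach exponential growth, then exposed to test compounds in culture medium for 72 h. Viability read by MTT absorbance at 490 nm relative to untreated cells. IC50 is the concentration giving 50% inhibition of proliferation.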

Hepatitis B virus [3] = assay: (§2) Antiviral activity against HBV infected in human HepG2.2.15 cells assessed as inhibition of DNA replication at 0.8 uM supplemented with fresh medium containing compound every 2 days for 6 days by RT-PCR analysis relative to control; format: functional; settings: HepG2 2.2.15, 144 h, time 6 day
In short: (§3)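 HepG2 2.2.15 cells (2×10^5/well, 24-well) left 24 h to recover from trypsinization, then given fresh medium with compound (single-point screen at 0.8 μM), renewed every 2 days for 6 days. Intracellular HBV DNA extracted and quantified by real-time PCR. IC50 is the dose giving 50% inhibition of DNA replication, taken from dose–response.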

Huh-7 = assay: Antiproliferative activity against human Huh-7 cells assessed as inhibition of cell proliferation after 72 hrs by MTT assay; format: functional, cell-based; settings: Huh-7, 72 h; in short: as §1
SK-HEP1 = assay: Antiproliferative activity against human SK-HEP1 cells assessed as inhibition of cell proliferation after 72 hrs by MTT assay; format: functional, cell-based; settings: SK-HEP1, 72 h; in short: as §1
Hepatitis B virus [4] = assay: Antiviral activity against HBV infected in human HepG2.2.15 cells assessed as inhibition of DNA replication supplemented with fresh medium containing compound every 2 days for 6 days by RT-PCR analysis; format: functional, organism-based; settings: HepG2 2.2.15; in short: as §3
[5] = Selectivity index, ratio of CC50 for human HepG2 2.2.15 cells to IC50 for antiviral activity against HBV infected in human HepG2.2.15 cells assessed as inhibition of DNA replication; format: toxicity, cell-based; settings: read-out: Ratio CC50/IC50
HepG2 [6] = assay: Induction of apoptosis in human HepG2 cells assessed as down regulation of Bcl-xl expression measured after 48 hrs by Western blot analysis; format: functional, cell-based
In short: (§4)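 HepG2 cells treated 5, 10 or 20 μM for 48 h, lysed; 40 μg protein/lane resolved by SDS-PAGE, transferred to PVDF, blocked in 5% nonfat milk, probed overnight at 4 °C with mouse anti-Bad, Bax, Bcl-2 or Bcl-xl, then secondary antibody 2 h. ECL detection; band densities expressed relative to GAPDH.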

HepG2 [7] = assay: Induction of apoptosis in human HepG2 cells assessed as viable cells at 20 uM after 48 hrs by Annexin-V FITC/propidium iodide staining based fluorescence microscopic analysis (reference value: 97.07%); format: functional; settings: read-out: Activity
HepG2 [8] = assay: Induction of apoptosis in human HepG2 cells assessed as nuclear fragmentation at 5 to 20 uM after 48 hrs by Hoechst 33342 staining based fluorescence microscopic analysis; format: functional, cell-based; settings: dose 5-20 µM
In short: (§5)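 HepG2 cells (5×10^4/well, six-well) exposed to 5, 10 or 20 μM for 48 h, washed with PBS, fixed in 4% paraformaldehyde 30 min, stained with Hoechst 33342 (20 μg/mL) 15 min at room temperature in the dark. Nuclear fragmentation and chromatin condensation scored by fluorescence microscopy.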

HepG2 [9] = assay: Induction of apoptosis in human HepG2 cells assessed as up regulation of Bax expression measured after 48 hrs by Western blot analysis; format: functional, cell-based; in short: as §4
HepG2 [10] = assay: Induction of apoptosis in human HepG2 cells assessed as chromatin condensation at 5 to 20 uM after 48 hrs by Hoechst 33342 staining based fluorescence microscopic analysis; format: functional, cell-based; settings: dose 5-20 µM; in short: as §5
HepG2 [11] = assay: Induction of apoptosis in human HepG2 cells assessed as viable cells at 5 uM after 48 hrs by Annexin-V FITC/propidium iodide staining based flow cytometric analysis (reference value: 97.07%); settings: HepG2, 48 h
HepG2 [12] = assay: Induction of apoptosis in human HepG2 cells assessed as early apoptotic cells at 20 uM after 48 hrs by Annexin-V FITC/propidium iodide staining based fluorescence microscopic analysis (reference value: 1.68%); format: functional
Hepatitis B virus [13] = assay: Antiviral activity against HBV infected in human HepG2.2.15 cells assessed as inhibition of HBsAg production supplemented with fresh medium containing compound every 3 days for 6 days by EIA relative to control; format: functional, HepG2 2.2.15; settings: time 6 day
HepG2 [14] = assay: Induction of apoptosis in human HepG2 cells assessed as down regulation of Bcl-2 expression measured after 48 hrs by Western blot analysis; format: functional, cell-based; in short: as §4
HepG2 [15] = assay: Induction of apoptosis in human HepG2 cells assessed as late apoptotic cells at 10 uM after 48 hrs by Annexin-V FITC/propidium iodide staining based fluorescence microscopic analysis (reference value: 1.11%); format: functional
HepG2 [16] = assay: Induction of apoptosis in human HepG2 cells assessed as up regulation of Bad expression measured after 48 hrs by Western blot analysis; format: functional, cell-based; in short: as §4
HepG2 [17] = assay: Induction of apoptosis in human HepG2 cells assessed as necrotic cells at 20 uM after 48 hrs by Annexin-V FITC/propidium iodide staining based fluorescence microscopic analysis (reference value: 0.14%); format: functional
HepG2 [18] = assay: Induction of apoptosis in human HepG2 cells assessed as late apoptotic cells at 20 uM after 48 hrs by Annexin-V FITC/propidium iodide staining based fluorescence microscopic analysis (reference value: 1.11%); format: functional
Hepatitis B virus [19] = assay: as §2, with “against lamivudine and entecavir-resistant” for “against”, “HBV harboring rtL180 M/rtM204V/rtT184L mutant” for “HBV”; format: functional; settings: HepG2 2.2.15, 144 h, time 6 day
HepG2 [20] = assay: Induction of apoptosis in human HepG2 cells assessed as necrotic cells at 10 uM after 48 hrs by Annexin-V FITC/propidium iodide staining based fluorescence microscopic analysis (reference value: 0.14%); format: functional
HepG2 [21] = assay: Induction of apoptosis in human HepG2 cells assessed as necrotic cells at 5 uM after 48 hrs by Annexin-V FITC/propidium iodide staining based flow cytometric analysis (reference value: 0.14%)
HepG2 [22] = assay: Induction of apoptosis in human HepG2 cells assessed as viable cells at 10 uM after 48 hrs by Annexin-V FITC/propidium iodide staining based fluorescence microscopic analysis (reference value: 97.07%); format: functional; settings: read-out: Activity
HepG2 [23] = assay: Induction of apoptosis in human HepG2 cells assessed as early apoptotic cells at 5 uM after 48 hrs by Annexin-V FITC/propidium iodide staining based flow cytometric analysis (reference value: 1.68%)
HepG2 [24] = assay: Induction of apoptosis in human HepG2 cells assessed as early apoptotic cells at 10 uM after 48 hrs by Annexin-V FITC/propidium iodide staining based fluorescence microscopic analysis (reference value: 1.68%); format: functional
HepG2 [25] = assay: Induction of apoptosis in human HepG2 cells assessed as late apoptotic cells at 5 uM after 48 hrs by Annexin-V FITC/propidium iodide staining based flow cytometric analysis (reference value: 1.11%)

COc1ccc(C(C)=O)cc1CSc1nc2ccc(OCCN(C)C)cc2c(=O)n1Cc1ccco1
CC50 at 72 h [1]: > 10 µM | IC50 (HepG2 [2]): 11.3 µM | inhibition at 0.8 µM (Hepatitis B virus [3]): 20.7%

CN(C)CCCOc1ccc2nc(SCc3ccccc3)n(Cc3ccccc3)c(=O)c2c1
CC50 at 72 h [1]: > 10 µM | IC50 (HepG2 [2]): > 20 µM | inhibition at 0.8 µM (Hepatitis B virus [3]): 42.8%

CCN(CC)CCOc1ccc2nc(SCc3ccccc3OC)n(Cc3ccccc3)c(=O)c2c1
CC50 at 72 h [1]: > 10 µM | IC50 (HepG2 [2]): > 20 µM | inhibition at 0.8 µM (Hepatitis B virus [3]): 9.8%

COc1ccc(C(C)=O)cc1CSc1nc2ccc(OCCN(C)C)cc2c(=O)n1Cc1ccccc1
CC50 at 72 h [1]: > 10 µM | IC50 (HepG2 [2]): 19 µM | inhibition at 0.8 µM (Hepatitis B virus [3]): 15.6%

CNC(=O)c1cc(Oc2ccc(NC(=O)Nc3ccc(Cl)c(C(F)(F)F)c3)cc2)ccn1 [SORAFENIB]
IC50 (Huh-7): 7.92 µM | IC50 (SK-HEP1): 9.64 µM | IC50 (HepG2 [2]): 7.67 µM

O=c1[nH]cc(F)c(=O)[nH]1 [FLUOROURACIL]
IC50 (HepG2 [2]): 8.69 µM

CCN(CC)CCOc1ccc2nc(SCc3ccccc3OC)n(Cc3ccco3)c(=O)c2c1
CC50 at 72 h [1]: > 10 µM | IC50 (Hepatitis B virus [4]): 0.77 µM | IC50 (HepG2 [2]): 19 µM | selectivity ratio [5]: > 13 | inhibition at 0.8 µM (Hepatitis B virus [3]): 52.6%

CN(C)CCCOc1ccc2nc(SCc3ccccc3)n(Cc3ccco3)c(=O)c2c1
Activity (HepG2 [6]): Dose-dependent effect | viability at 20 µM (HepG2 [7]): 22.9% | Activity (HepG2 [8]): Active | IC50 (Huh-7): 6.42 µM | CC50 at 72 h [1]: > 10 µM | Activity (HepG2 [9]): Dose-dependent effect | Activity (HepG2 [10]): Active | viability at 5 µM (HepG2 [11]): 81.5% | Activity (HepG2 [12]): 40.31% | inhibition (INH) (Hepatitis B virus [13]): 4.55% | IC50 (Hepatitis B virus [4]): 0.58 µM | Activity (HepG2 [14]): Dose-dependent effect | Activity (HepG2 [15]): 14.15% | IC50 (SK-HEP1): 6.75 µM | Activity (HepG2 [16]): Dose-dependent effect | Activity (HepG2 [17]): 5.12% | Activity (HepG2 [18]): 31.67% | IC50 (HepG2 [2]): 5.44 µM | inhibition at 0.8 µM (Hepatitis B virus [19]): 64% | Activity (HepG2 [20]): 4.5% | Activity (HepG2 [21]): 0.49% | viability at 10 µM (HepG2 [22]): 57.5% | Activity (HepG2 [23]): 13.07% | selectivity ratio [5]: > 17.2 | Activity (HepG2 [24]): 23.83% | Activity (HepG2 [25]): 4.88% | inhibition at 0.8 µM (Hepatitis B virus [3]): 67.3%

CCN(CC)CCOc1ccc2nc(SCc3ccccc3)n(Cc3ccco3)c(=O)c2c1
CC50 at 72 h [1]: > 10 µM | inhibition (INH) (Hepatitis B virus [13]): 13.64% | IC50 (Hepatitis B virus [4]): 0.63 µM | IC50 (HepG2 [2]): 17.3 µM | inhibition at 0.8 µM (Hepatitis B virus [19]): 58.9% | selectivity ratio [5]: > 15.9 | inhibition at 0.8 µM (Hepatitis B virus [3]): 67.5%

CN(C)CCOc1ccc2nc(SCc3ccccc3)n(Cc3cccs3)c(=O)c2c1
CC50 at 72 h [1]: > 10 µM | IC50 (Hepatitis B virus [4]): 0.77 µM | selectivity ratio [5]: > 13 | inhibition at 0.8 µM (Hepatitis B virus [3]): 53.6%

COc1ccc(C(C)=O)cc1CSc1nc2ccc(OCCCN(C)C)cc2c(=O)n1Cc1ccco1
CC50 at 72 h [1]: > 10 µM | IC50 (Hepatitis B virus [4]): 0.79 µM | IC50 (HepG2 [2]): 9.4 µM | selectivity ratio [5]: > 12.7 | inhibition at 0.8 µM (Hepatitis B virus [3]): 54.2%

COc1ccc(C(C)=O)cc1CSc1nc2ccc(OCCCN(C)C)cc2c(=O)n1Cc1cccs1
CC50 at 72 h [1]: 9.63 µM | IC50 (HepG2 [2]): 8.98 µM | inhibition at 0.8 µM (Hepatitis B virus [3]): 0.16%

From ChEMBL document CHEMBL4765418, “Discovery of novel quinazolinone derivatives as potential anti-HBV and anti-HCC agents” (Eur J Med Chem, 2020)
